Data published in ChEMBL document CHEMBL1144333, “Dipyridyl amides: potent metabotropic glutamate subtype 5 (mGlu5) receptor antagonists” (Bioorg Med Chem Lett, 2005).

Assays:
[1] = molecular target: T1, Metabotropic glutamate receptor 5 (Homo sapiens, UniProt P41594); test: Inhibitory concentration against human recombinant metabotropic glutamate receptor 5 (mGlu5) in Ltk cells determined using fluorescence detection method; format: cell-based
How it was run: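 Automated functional Ca2+ flux assay in Ltk cells stably expressing human recombinant mGlu5. Changes in cytosolic Ca2+ were read by fluorescence with the Ca2+-sensitive dye fura-2. IC50 values are means of two to three experiments.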

[2] = Modest half life in rat was determined; format: ADME; details: in vivo
[3] = High plasma clearance in rat was determined; format: ADME, organism-based; details: read-out: Clp
[4] = Low oral bioavailability was determined; format: ADME, organism-based; details: rat, in vivo
[5] = Modest half life was determined; format: ADME; details: rat
[6] = High plasma clearance was determined; format: ADME, organism-based; details: rat, read-out: Clp
[7] = molecular target: T1, Metabotropic glutamate receptor 5; test: Inhibitory concentration against human recombinant metabotropic glutamate receptor 5 (mGlu5) in Ltk cells determined using fluorescence detection method; NA=Not Active; format: cell-based
How it was run: (§1)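 Automated functional Ca2+ flux assay in Ltk cells stably expressing human recombinant mGlu5. Changes in cytosolic Ca2+ were read by fluorescence with the Ca2+-sensitive dye fura-2. IC50 values are means of two to three experiments. Compounds were called not active when IC50 > 10 μM.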

[8] = molecular target: T1, Metabotropic glutamate receptor 5; test: Inhibitory concentration against human recombinant metabotropic glutamate receptor 5 (mGlu5) in Ltk cells determined using fluorescence detection method; IA=Inactive; format: cell-based; how it was run: as §1
[9] = Oral bioavailability in rat; LOQ = limit of quantitation; format: ADME, organism-based; details: in vivo
[10] = Modest half life in rat was determined; LOQ = limit of quantitation; format: ADME; details: in vivo

T1 sequence (P41594 whole entry): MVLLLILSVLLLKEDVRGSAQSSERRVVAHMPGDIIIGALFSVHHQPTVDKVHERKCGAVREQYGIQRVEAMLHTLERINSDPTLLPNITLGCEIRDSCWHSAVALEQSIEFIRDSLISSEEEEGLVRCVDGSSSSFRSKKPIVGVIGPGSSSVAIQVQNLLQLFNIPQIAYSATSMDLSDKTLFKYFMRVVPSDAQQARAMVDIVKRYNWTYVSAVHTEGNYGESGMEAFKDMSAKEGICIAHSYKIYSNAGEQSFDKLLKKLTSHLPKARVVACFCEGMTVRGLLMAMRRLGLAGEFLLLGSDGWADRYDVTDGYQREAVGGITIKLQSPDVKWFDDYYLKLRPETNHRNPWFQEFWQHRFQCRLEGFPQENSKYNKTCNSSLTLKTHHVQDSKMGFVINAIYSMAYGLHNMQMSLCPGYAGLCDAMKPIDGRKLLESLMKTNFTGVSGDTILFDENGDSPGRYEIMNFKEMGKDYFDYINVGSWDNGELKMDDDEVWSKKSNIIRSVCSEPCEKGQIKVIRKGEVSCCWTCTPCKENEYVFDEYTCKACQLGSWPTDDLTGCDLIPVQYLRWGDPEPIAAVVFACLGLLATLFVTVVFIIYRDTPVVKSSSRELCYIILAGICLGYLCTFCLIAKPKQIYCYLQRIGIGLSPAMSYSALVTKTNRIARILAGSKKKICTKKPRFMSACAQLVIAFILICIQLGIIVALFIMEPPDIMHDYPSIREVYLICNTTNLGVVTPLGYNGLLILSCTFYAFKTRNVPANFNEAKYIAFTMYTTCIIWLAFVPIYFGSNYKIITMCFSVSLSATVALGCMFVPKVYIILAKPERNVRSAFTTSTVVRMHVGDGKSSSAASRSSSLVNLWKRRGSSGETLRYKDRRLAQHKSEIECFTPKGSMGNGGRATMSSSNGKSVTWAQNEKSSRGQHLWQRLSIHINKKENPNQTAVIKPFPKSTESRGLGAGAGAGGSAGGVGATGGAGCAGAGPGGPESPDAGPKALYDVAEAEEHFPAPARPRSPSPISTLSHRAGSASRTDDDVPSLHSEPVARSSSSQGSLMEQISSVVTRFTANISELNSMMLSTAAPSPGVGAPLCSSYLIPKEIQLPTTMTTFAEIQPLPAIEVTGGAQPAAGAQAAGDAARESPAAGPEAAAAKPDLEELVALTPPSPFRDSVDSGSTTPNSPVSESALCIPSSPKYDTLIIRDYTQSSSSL

Compound | IC50 [1] [nM] | further results
Nc1nc(N2CCCCC2)c(Cl)nc1C(=O)Nc1ccccn1 | 103 | –
Cc1cccc(NC(=O)c2nc(C)ccc2Nc2cccnc2)n1 | 11 | half-life [2]: 1.25 h; clearance [3]: 176 mL/min/kg
Nc1nc(N)c(C(=O)Nc2ccccn2)nc1Cl | 3800 | –
CN(C)c1ncc(C(=O)Nc2ccccn2)nc1Cl | 158 | –
CN(C)c1cnc(C(=O)Nc2ccccn2)c(N)n1 | 5080 | –
CNc1ncc(Cl)nc1C(=O)Nc1ccccn1 | 145 | –
CN(C)c1nc(N)c(C(=O)Nc2ccccn2)nc1Cl | 134 | –
O=C(Nc1ccccn1)c1cncc(Cl)n1 | 254 | –
CC(C)Nc1nc(N)c(C(=O)Nc2ccccn2)nc1Cl | 23 | –
Cc1cnc(N)c(C(=O)Nc2ccccn2)n1 | 28 | bioavailability [4]: 20%; half-life [5]: 4.4 h; clearance [6]: 56 mL/min/kg
Nc1ncc(Br)nc1C(=O)Nc1ccccn1 | 12 | –
Nc1ncc(Cl)nc1C(=O)Nc1ccccn1 | 11 | –
CN(C)c1ncc(Br)nc1C(=O)Nc1ccccn1 | – | IC50 [7]: Not Active
Cc1cccc(NC(=O)c2nc(C)ccc2N)n1 | 22 | –
Cc1cccc(NC(=O)c2nc(C)cnc2N)n1 | 8 | –
O=C(Nc1ccccn1)c1cncc(Br)c1 | – | IC50 [8]: Not Active
Cc1cccc(NC(=O)c2nc(Cl)cnc2N)n1 | 5 | –
Cc1cccc(NC(=O)c2cccc(Br)n2)n1 | 21 | –
O=C(Nc1ccccn1)c1cccc(Br)c1 | – | IC50 [8]: Not Active
Cc1cncc(C(=O)Nc2ccccn2)n1 | 165 | –
O=C(Nc1ccccn1)c1cnccn1 | – | IC50 [7]: Not Active
Nc1nccnc1C(=O)Nc1ccccn1 | 3540 | –
Cc1cccc(N(C)C(=O)c2nc(C)cnc2N)n1 | – | IC50 [8]: Not Active
Cc1cccc(NC(=O)c2cccc(C)n2)n1 | 32 | –
Cc1ccc(O)c(C(=O)Nc2cccc(C)n2)c1 | 105 | –
Cc1cccc(NC(=O)c2nc(C)ccc2O)n1 | 7 | F [9]: Limit of quantification; clearance [3]: > 100 mL/min/kg; T1/2 [10]: Limit of quantification
